Reference: ChEMBL document CHEMBL4813974 (Eur J Med Chem, 2021)
Calls of active or inactive are those of the source. No cut-off for these calls is given here.

Assays:
[1] = target: T1, Alkaline ceramidase 3 (Mus musculus) (UniProt Q9D099); test: Inhibition of ACER3 in ASAH2-null mouse embryonic fibroblast lysate using RBM14C16 fluorogenic substrate measured at 1:1 substrate to compound molar ratio at pH 9 in presence of Ca2+ by fluorescence spectrophotometry; conditions: MEF
T1 sequence (whole entry): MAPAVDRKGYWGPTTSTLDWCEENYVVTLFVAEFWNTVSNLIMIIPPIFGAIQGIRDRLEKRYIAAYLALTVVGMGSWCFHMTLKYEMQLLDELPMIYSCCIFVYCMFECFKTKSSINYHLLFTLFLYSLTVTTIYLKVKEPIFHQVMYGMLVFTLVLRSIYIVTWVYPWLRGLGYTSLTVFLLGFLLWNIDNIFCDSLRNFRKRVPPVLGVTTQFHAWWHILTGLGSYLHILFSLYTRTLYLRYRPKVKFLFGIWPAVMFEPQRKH

[2] = target: T2, Acid ceramidase (Homo sapiens) (UniProt Q13510); test: Inhibition of human ASAH1 stably over expressed in human A-375 cell lysate using RBM14C12 fluorogenic substrate measured at 2:1 compound to substrate molar ratio at pH 4.5 by fluorescence spectrophotometry; format: subcellular
T2 sequence (whole entry): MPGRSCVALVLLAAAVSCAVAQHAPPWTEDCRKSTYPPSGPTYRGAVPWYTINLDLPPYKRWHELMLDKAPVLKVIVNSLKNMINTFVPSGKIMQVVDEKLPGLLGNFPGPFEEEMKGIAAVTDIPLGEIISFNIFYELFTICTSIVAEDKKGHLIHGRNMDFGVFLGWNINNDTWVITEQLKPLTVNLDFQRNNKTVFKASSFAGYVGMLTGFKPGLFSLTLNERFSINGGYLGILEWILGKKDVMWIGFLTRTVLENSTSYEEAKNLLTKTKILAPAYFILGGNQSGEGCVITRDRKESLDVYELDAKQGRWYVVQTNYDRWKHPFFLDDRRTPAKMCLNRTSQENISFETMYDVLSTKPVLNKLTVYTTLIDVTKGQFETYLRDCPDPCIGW

Neutral ceramidase = Neutral ceramidase (Homo sapiens, UniProt Q9NR71); test: Inhibition of human ASAH2 stably over expressed in human A-375 cell lysate using RBM14C24 fluorogenic substrate measured at 20 uM at pH 7.5 by fluorescence spectrophotometry; format: subcellular
Sequence of Neutral ceramidase (Q9NR71 whole entry): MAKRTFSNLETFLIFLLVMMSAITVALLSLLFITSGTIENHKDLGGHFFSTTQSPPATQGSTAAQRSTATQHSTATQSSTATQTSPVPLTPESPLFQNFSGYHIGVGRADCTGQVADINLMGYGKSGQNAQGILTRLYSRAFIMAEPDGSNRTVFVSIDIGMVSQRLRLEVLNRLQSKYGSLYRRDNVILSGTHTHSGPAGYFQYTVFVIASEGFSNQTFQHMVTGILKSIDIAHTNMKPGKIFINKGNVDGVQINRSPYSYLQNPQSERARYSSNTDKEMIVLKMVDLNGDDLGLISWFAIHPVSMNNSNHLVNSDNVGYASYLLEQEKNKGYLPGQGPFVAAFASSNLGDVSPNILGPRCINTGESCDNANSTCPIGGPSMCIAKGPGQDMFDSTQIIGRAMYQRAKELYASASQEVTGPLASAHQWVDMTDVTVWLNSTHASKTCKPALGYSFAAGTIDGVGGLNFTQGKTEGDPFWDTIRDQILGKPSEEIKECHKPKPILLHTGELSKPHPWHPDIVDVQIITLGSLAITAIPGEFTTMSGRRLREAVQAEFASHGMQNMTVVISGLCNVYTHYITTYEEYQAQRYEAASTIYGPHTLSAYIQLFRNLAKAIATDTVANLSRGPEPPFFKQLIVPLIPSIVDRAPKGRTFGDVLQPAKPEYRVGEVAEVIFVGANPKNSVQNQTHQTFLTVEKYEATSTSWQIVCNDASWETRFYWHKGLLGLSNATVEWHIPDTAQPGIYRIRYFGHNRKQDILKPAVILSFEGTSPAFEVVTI

[3] = target: T2, Acid ceramidase (Homo sapiens); test: Inhibition of human ASAH1 stably over expressed in human A-375 cell lysate using RBM14C12 fluorogenic substrate measured at 1:1 compound to substrate molar ratio at pH 4.5 by fluorescence spectrophotometry; format: subcellular
[4] = target: Neutral ceramidase (Mus musculus) (UniProt Q9JHE3); test: Inhibition of ASAH2 in wild type mouse intact embryonic fibroblast using RBM14C16 fluorogenic substrate measured at pH 7.5 incubated for 3 hrs by fluorescence spectrophotometry; conditions: MEF
Sequence of Neutral ceramidase (Mus musculus) (Q9JHE3 whole entry): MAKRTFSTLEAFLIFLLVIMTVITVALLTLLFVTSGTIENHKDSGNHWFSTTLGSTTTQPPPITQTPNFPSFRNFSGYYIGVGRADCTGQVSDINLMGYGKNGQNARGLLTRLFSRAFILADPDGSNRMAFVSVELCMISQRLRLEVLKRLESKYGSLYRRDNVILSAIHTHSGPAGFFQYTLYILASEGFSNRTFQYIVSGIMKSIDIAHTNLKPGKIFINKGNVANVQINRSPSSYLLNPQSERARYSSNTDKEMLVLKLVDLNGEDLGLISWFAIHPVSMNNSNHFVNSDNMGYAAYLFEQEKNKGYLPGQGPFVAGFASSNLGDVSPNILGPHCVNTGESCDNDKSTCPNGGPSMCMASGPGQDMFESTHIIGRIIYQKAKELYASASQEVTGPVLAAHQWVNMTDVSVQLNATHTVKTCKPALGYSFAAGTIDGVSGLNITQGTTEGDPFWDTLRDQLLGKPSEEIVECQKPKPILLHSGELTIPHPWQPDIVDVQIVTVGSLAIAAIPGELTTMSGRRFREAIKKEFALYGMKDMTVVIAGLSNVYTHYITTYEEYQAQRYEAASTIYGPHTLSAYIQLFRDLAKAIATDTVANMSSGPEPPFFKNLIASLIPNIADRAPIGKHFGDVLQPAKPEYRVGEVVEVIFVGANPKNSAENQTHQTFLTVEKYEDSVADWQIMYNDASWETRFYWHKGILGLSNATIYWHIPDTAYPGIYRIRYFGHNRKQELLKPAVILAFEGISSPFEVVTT
In short: (§1)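 Intact MEF (ASAH2-null or wild type) seeded at 2x10^4 cells/well 24 h before the assay. Then given RBM14C16 (10 μM) plus a range of compound concentrations, added together, in DMEM 10% FBS for 3 h at 37 °C. Stopped with MeOH, oxidized with NaIO4 at pH 10.6, umbelliferone fluorescence read at 355/460 nm. Normalized to SRB protein; three experiments in triplicate.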

[5] = target: T1, Alkaline ceramidase 3 (Mus musculus); test: Inhibition of ACER3 in ASAH2-null mouse intact embryonic fibroblast using RBM14C16 fluorogenic substrate measured at pH 9 for 3 hrs by fluorescence spectrophotometry; conditions: MEF
In short: as §1

Structure (SMILES)	inhibition [1]	inhibition [2]	other results
CCCCCCCCCCCC/C=C/[C@@H](O)[C@@H](C)NC(=O)c1ccc(OCCCCC)cc1	–	–	inhibition (Neutral ceramidase): inactive; inhibition [3]: inactive
CCCCCCCCCCCCCC[C@@H](O)[C@H](C)NC(=O)c1ccc(CCCCCCC)cc1	inactive	inactive	–
CCCCCCCCCCCC/C=C/[C@H](O)[C@@H](C)NC(=O)CCCCCCC	inactive	inactive	–
CCCCCCCCCCCC/C=C/[C@@H](O)[C@@H](C)NC(=O)c1ccc(OCCCCCCC)cc1	–	–	inhibition (Neutral ceramidase): inactive; inhibition [3]: inactive
CCCCCCCCCCCC/C=C/[C@@H](O)[C@@H](C)NC(=O)c1ccc(OCCOCOC)cc1	–	–	inhibition (Neutral ceramidase): inactive; inhibition [3]: inactive
CCCCCCCCCCCC/C=C/[C@@H](O)[C@@H](C)NC(=O)c1ccccc1	–	–	inhibition (Neutral ceramidase): inactive; inhibition [3]: inactive
CCCCCCCCCCCC/C=C/[C@H](O)[C@@H](C)NC(=O)c1ccc(CCCCCCC)cc1	inactive	inactive	–
CCCCCCCCCCCC/C=C/[C@@H](O)[C@@H](C)NC(=O)CBr	inactive	inactive	–
CCCCCCCCCCCC/C=C/[C@@H](O)[C@@H](C)NC(=O)CCCCCCC	–	–	inhibition [4]: inactive; inhibition [5]: inactive
CCCCCCCCCCCC/C=C/[C@@H](O)[C@@H](C)NC(=O)c1ccc(CC)cc1	–	–	inhibition (Neutral ceramidase): inactive; inhibition [3]: inactive
CCCCCCCCCCCC/C=C/[C@@H](O)[C@@H](C)NC(=O)c1ccc(OCOC)cc1	–	–	inhibition (Neutral ceramidase): inactive; inhibition [3]: inactive
CCCCCCCCCCCC/C=C/[C@H](O)[C@H](C)NC(=O)CBr	inactive	inactive	–
CCCCCCCCCCCC/C=C/[C@@H](O)[C@@H](C)N	inactive	inactive	–
CCCCCCCCCCCC/C=C/[C@@H](O)[C@@H](C)NC(=O)c1ccc(C(C)(C)C)cc1	–	–	inhibition (Neutral ceramidase): inactive; inhibition [3]: inactive
CCCCCCCCCCCC/C=C/[C@H](O)[C@H](C)NC(=O)CCCCCCC	inactive	inactive	–
CCCCCCCCCCCCCC[C@@H](O)[C@@H](C)NC(=O)c1ccc(CCCCCCC)cc1	inactive	inactive	–
CCCCCCCCCCCC/C=C/[C@@H](O)[C@H](C)NC(=O)CCCCCCC	inactive	inactive	–

Structure (SMILES)	inhibition [1]	inhibition [2]	other results
CCCCCCCCCCCC/C=C/[C@@H](O)[C@@H](C)NC(=O)c1ccc(OCCCCCOCOC)cc1	–	–	inhibition (Neutral ceramidase): inactive; inhibition [3]: inactive
CCCCCCCCCCCC/C=C/[C@@H](O)[C@@H](C)NC(=O)c1ccc(CCCCC)cc1	–	–	inhibition (Neutral ceramidase): inactive; inhibition [3]: inactive
CCCCCCCCCCCC/C=C/[C@H](O)[C@@H](C)NC(=O)CBr	inactive	inactive	–
CCCCCCCCCCCCCC[C@H](O)[C@@H](C)NC(=O)c1ccc(CCCCCCC)cc1	inactive	inactive	–
CCCCCCCCCCCC/C=C/[C@H](O)[C@@H](C)N	inactive	inactive	–
CCCCCCCCCCCC/C=C/[C@@H](O)[C@@H](C)NC(=O)c1ccc(CCC)cc1	–	–	inhibition (Neutral ceramidase): inactive; inhibition [3]: inactive
CCCCCCCCCCCC/C=C/[C@@H](O)[C@H](C)N	inactive	inactive	–
CCCCCCCCCCCCCC[C@H](O)[C@H](C)NC(=O)c1ccc(CCCCCCC)cc1	inactive	inactive	–
CCCCCCCCCCCC/C=C/[C@H](O)[C@H](C)N	inactive	inactive	–
CCCCCCCCCCCC/C=C/[C@H](O)[C@H](C)NC(=O)c1ccc(CCCCCCC)cc1	inactive	inactive	–
CCCCCCCCCCCC/C=C/[C@@H](O)[C@@H](C)NC(=O)c1ccc(OCCCCCCCOCOC)cc1	–	–	inhibition (Neutral ceramidase): inactive; inhibition [3]: inactive
CCCCCCCCCCCC/C=C/[C@@H](O)[C@@H](C)NC(=O)c1ccc(OCCCCCC)cc1	–	–	inhibition (Neutral ceramidase): inactive; inhibition [3]: inactive
CCCCCCCCCCCC/C=C/[C@@H](O)[C@H](C)NC(=O)CBr	inactive	inactive	–
CCCCCCCCCCCC/C=C/[C@@H](O)[C@H](C)NC(=O)c1ccc(CCCCCCC)cc1	inactive	inactive	–
CCCCCCCCCCCC/C=C/[C@@H](O)[C@@H](C)NC(=O)c1ccc(CCCCCC)cc1	–	–	inhibition (Neutral ceramidase): inactive; inhibition [3]: inactive
CCCCCCCCCCCC/C=C/[C@@H](O)[C@@H](C)NC(=O)c1ccc(OCCOCCOC)cc1	–	–	inhibition (Neutral ceramidase): inactive; inhibition [3]: inactive

Further lines, with some results ahead:

inhibition [1]	inhibition [2]	Structure (SMILES)	other results
inactive	inactive	CCCCCCCCCCCCCC[C@H](O)[C@H](C)N	–
inactive	inactive	CCCCCCCCCCCCCC[C@@H](O)[C@@H](C)NC(=O)C(C)(C)C	–
inactive	inactive	CCCCCCCCCCCCCC[C@H](O)[C@@H](C)NC(=O)CCCCCCC	–
inactive	inactive	CCCCCCCCCCCC/C=C/[C@@H](O)[C@@H](C)NC(=O)C(C)(C)C	–
inactive	inactive	CCCCCCCCCCCCCC[C@H](O)[C@H](C)NC(=O)CBr	–
inactive	inactive	CCCCCCCCCCCCCC[C@@H](O)[C@@H](C)NC(=O)CBr	–
inactive	inactive	CCCCCCCCCCCCCC[C@@H](O)[C@H](C)N	–
inactive	inactive	CCCCCCCCCCCC/C=C/[C@H](O)[C@@H](C)NC(=O)C(C)(C)C	–
inactive	inactive	CCCCCCCCCCCCCC[C@H](O)[C@@H](C)N	–
inactive	inactive	CCCCCCCCCCCC/C=C/[C@@H](O)[C@H](C)NC(=O)C(C)(C)C	–
inactive	inactive	CCCCCCCCCCCC/C=C/[C@H](O)[C@H](C)NC(=O)C(C)(C)C	–
inactive	inactive	CCCCCCCCCCCCCC[C@H](O)[C@@H](C)NC(=O)C(C)(C)C	–
inactive	inactive	CCCCCCCCCCCCCC[C@H](O)[C@H](C)NC(=O)CCCCCCC	–
inactive	inactive	CCCCCCCCCCCCCC[C@H](O)[C@H](C)NC(=O)C(C)(C)C	–
inactive	inactive	CCCCCCCCCCCCCC[C@@H](O)[C@@H](C)NC(=O)CCCCCCC	–
inactive	inactive	CCCCCCCCCCCCCC[C@@H](O)[C@H](C)NC(=O)CCCCCCC	–
inactive	inactive	CCCCCCCCCCCCCC[C@@H](O)[C@@H](C)N	–
inactive	inactive	CCCCCCCCCCCCCC[C@H](O)[C@@H](C)NC(=O)CBr	–
inactive	inactive	CCCCCCCCCCCCCC[C@@H](O)[C@H](C)NC(=O)C(C)(C)C	–
inactive	inactive	CCCCCCCCCCCCCC[C@@H](O)[C@H](C)NC(=O)CBr	–
